Calb FLC = affects C. albicans growth with fluconazole | growth inhibition, % (test concentration not listed) | actives 0.57% (n = 300,000) | C. albicans CaCi-2 (fluconazole-resistant clinical isolate) + fluconazole, Alamar Blue growth, 48 h;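 active = growth inhibition above about 58% in most replicates, limit read from the data, passing the limit was not always enough; inconclusive = exactly half the replicates above a set limit; inactive = most replicates below a set limit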;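 also: all wells also contain fluconazole at 8 µg/ml as a sub-toxic cotreatment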
CSC inhib = blocks cancer stem cells; cancer stem cell-like cells viability, luminescence; inhibition, % at 7.5 µM; actives 1.1% (n = 300,000); AID 2717; in the data active = inhibition above about 75%; inconclusive = no clear call, values can overlap the other calls; tested in HMLE shEcad cells
Mdm2 MdmX PPI = inhibitors of human Mdm2/MdmX interaction. inhibition, % at 8 µM. actives 3% (n = 330,000). O15151+Q00987. SaOS-2 split-luciferase Mdm2/MdmX complementation, luminescence;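 active = inhibition of at least 50% at 8 µM in the primary screen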
Target sequence (O15151 whole entry, looked up): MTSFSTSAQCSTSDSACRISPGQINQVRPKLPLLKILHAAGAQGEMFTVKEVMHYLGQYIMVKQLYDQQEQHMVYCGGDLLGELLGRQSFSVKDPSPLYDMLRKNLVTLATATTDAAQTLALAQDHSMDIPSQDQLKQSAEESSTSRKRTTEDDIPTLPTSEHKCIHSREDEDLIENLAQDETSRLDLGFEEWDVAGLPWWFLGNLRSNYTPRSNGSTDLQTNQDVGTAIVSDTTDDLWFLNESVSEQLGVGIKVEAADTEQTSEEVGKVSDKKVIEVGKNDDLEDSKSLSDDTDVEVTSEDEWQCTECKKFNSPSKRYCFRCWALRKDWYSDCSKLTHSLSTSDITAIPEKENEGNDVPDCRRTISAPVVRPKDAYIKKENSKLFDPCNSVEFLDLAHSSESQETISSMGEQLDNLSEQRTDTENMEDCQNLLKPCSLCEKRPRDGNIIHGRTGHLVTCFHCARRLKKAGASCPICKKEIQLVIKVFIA
Target sequence (Q00987 whole entry, looked up): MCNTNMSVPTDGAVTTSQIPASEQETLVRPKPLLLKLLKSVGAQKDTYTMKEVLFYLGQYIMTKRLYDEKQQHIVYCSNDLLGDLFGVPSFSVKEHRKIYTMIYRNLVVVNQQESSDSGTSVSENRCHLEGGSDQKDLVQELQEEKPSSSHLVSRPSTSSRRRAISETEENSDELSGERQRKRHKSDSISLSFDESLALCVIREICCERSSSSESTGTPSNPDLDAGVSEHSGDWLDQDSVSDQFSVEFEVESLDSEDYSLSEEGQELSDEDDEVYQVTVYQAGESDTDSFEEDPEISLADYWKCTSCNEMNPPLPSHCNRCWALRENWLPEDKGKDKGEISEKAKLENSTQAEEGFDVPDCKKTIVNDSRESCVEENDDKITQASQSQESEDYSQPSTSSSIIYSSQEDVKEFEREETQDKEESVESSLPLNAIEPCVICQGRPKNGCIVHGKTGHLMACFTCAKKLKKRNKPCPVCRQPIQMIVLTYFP
SKKanGAS inh = blocks kanamycin growth of S. pyogenes SKKanGAS strain; inhibition, % at 7.5 µM; AID 1662; actives 1.3% (n = 300,000); BacTiter-Glo, 6 h;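 active = mean replicate score, as percent of positive control median, at least 50; inconclusive = mean below 50 but one replicate at or above 50; inactive = mean and every replicate below 50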;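 also: strain carries kanamycin resistance gene driven by streptokinase promoter and grows in 40 µg/ml kanamycin; loss of luminescence reflects streptokinase promoter inhibition or plain growth inhibition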
Beta apoptosis = beta cell apoptosis inhibition; protection from apoptosis, % (concentration not given with the values); INS-1E cytokine-induced death, ATP luminescence, 48 h; percent of positive-control rescue, neutral wells zero; actives 0.8% (n = 300,000);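 active = Every replicate reaches about 75%, or at least half do and their mean reaches it too, limit read from the data; inconclusive = At least half of replicates reach the limit but their mean does not; inactive = Under half of replicates reach the limit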;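 also: higher means more ATP so stronger rescue from cytokine killing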
T cruzi inh = T. cruzi replication inhibition | T. cruzi beta-gal in NIH3T3, luminescence, 90 h | inhibition, % (concentration not given with the values) | actives 1.4% (n = 300,000) | AID 1885;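 active = mean inhibition across valid replicates above about 55%, limit read from the data; inconclusive = mean below that limit but half or more replicates reach it; inactive = mean below it, under half of replicates reach it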;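 also: signal also drops with host cell toxicity which is not excluded here; higher percent means less beta-gal luminescence so fewer parasites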
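Incubation – ≥90 h infection period, 3 h prior cell attachment · System – NIH/3T3 fibroblasts plus reporter T. cruzi · Doses – compound pinned at 50 nL/well, DMSO · Read-out basis – percent inhibition of parasite-derived β-gal signal · Signal – luminescent β-galactosidase signal after 60 min lysis · Also added – 5000 T. cruzi trypomastigotes/well · Medium – Low-serum DMEM with 2% FBS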
Mdm2 MdmX conf = confirmation of human Mdm2/MdmX interaction inhibitors. shares compounds with Mdm2 MdmX PPI. inhibition, % at 8 µM. actives 55% (n = 10,000). Mdm2-MdmX binding, luminescent assay; in the data active = inhibition above about 40%
Full FLuc ctr = inhibits full-length luciferase, flagging false Mdm2/MdmX hits; inhibition, % at 8 µM; SaOS-2 full-length luciferase counterscreen, luminescence; shares compounds with Mdm2 MdmX PPI; actives 77% (n = 6,200);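 active = mean inhibition at 8 µM reaching about 37%, which flags the compound as non-specific, limit read from the data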;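 also: p53-null SaOS-2 cells with luciferase driven by a doxycycline-inducible promoter; compound on cells about two nights before reading with doxycycline added after day one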
Each line names hits and unclear results; the compound was inactive in the other large screens (follow-up assays come after a bar, where shown). The list is not random: actives were taken first. Their share in the collection is about 5.7%.

CCOC(=O)C1=C(CS(=O)(=O)c2ccccc2)NC(=O)NC1c1ccccc1OC (stereo not given)	none
CCc1ccccc1NC(=O)N1CCCC(CCC(=O)N(C)CCc2ccccn2)C1 (stereo not given)	none
Cc1ccc2[nH]c3c(c2c1)CCCC3C(N)=O (stereo not given)	none
COc1ccccc1N(C)S(=O)(=O)c1ccc(C(=O)NNC(=O)c2ccccc2O)cc1	Mdm2 MdmX PPI 61.9 (no result: Calb FLC, CSC inhib, SKKanGAS inh, Beta apoptosis, T cruzi inh) | Mdm2 MdmX conf 59.9 | Full FLuc ctr 48.2
FC(F)Oc1ccccc1/C=N/n1cnc2ccccc21	none
COc1cc(OC)cc(-c2c(-c3ccc(F)cc3)c3cc(-c4cnc(OC)nc4)ccc3n2C)c1	Mdm2 MdmX PPI 57 (no result: Calb FLC, SKKanGAS inh, T cruzi inh) | Mdm2 MdmX conf 54 | Full FLuc ctr 42
COc1ccc2c(c1)CC/C2=N\OC(=O)c1ccccc1C	Mdm2 MdmX PPI 100.3 (no result: Beta apoptosis) | Mdm2 MdmX conf inactive | Full FLuc ctr inactive
COc1ccc(-c2cc(-c3ccccc3)c(C#N)c(S(C)=O)n2)cc1 (stereo not given)	Mdm2 MdmX PPI 81.0 | Mdm2 MdmX conf inactive
COc1ccc(CN(C(=O)c2ccc(-c3ccccc3)[nH]2)C(C(=O)NC(C)(C)C)c2ccncc2)cc1 (stereo not given)	Mdm2 MdmX PPI 52.0, T cruzi inh 58.5 | Mdm2 MdmX conf inactive | Full FLuc ctr 83.3
Cc1[nH]c2ccccc2c1CCNC(=O)c1ccc2c(c1[N+](=O)[O-])C(=O)c1ccccc1C2=O	Mdm2 MdmX PPI 69 | Mdm2 MdmX conf inactive
C1=CC2=NC34CCCCC3CC3=C(CCCC3)N4C2=CC1=NC1CCCCC1 (stereo not given)	Mdm2 MdmX PPI 100, T cruzi inh inconclusive | Mdm2 MdmX conf 78 | Full FLuc ctr 38
COC(=O)c1ccc(CSc2nnc(Nc3ccccc3OC)s2)o1	Mdm2 MdmX PPI 61.7 | Mdm2 MdmX conf 57.4 | Full FLuc ctr 83.8
COc1cc(C(=O)OCC(=O)Nc2nnc(-c3ccccc3)o2)cc(OC)c1OC	none
CCOCCCNC(=O)/C(C#N)=C/c1ccccc1F	none
CC1Cc2cc(S(=O)(=O)N3CCC(C(=O)Nc4ccccn4)CC3)ccc2N1C(=O)C1CCC1 (stereo not given)	none
Cc1cc(C)nc(/N=C(\N)Nc2ccc(OCCC(C)C)cc2)n1	Mdm2 MdmX PPI 66 | Mdm2 MdmX conf 49 | Full FLuc ctr 53
O=C(COc1ccc2c(-c3ccccc3)cc(=O)oc2c1)Nc1cccnc1	Mdm2 MdmX PPI 68 | Mdm2 MdmX conf 42 | Full FLuc ctr 82
CCC(=O)OCCNc1cc(SCCC(=O)OC)c2nonc2c1[N+](=O)[O-]	none
O=C(O)c1ccc(-n2nc(C(F)(F)F)cc2-c2cccs2)cc1	none
O=S(=O)(Nc1ccccc1F)c1cccc(NC(=S)NCCN2CCOCC2)c1	none (no result: Calb FLC, SKKanGAS inh, T cruzi inh)
COc1ccccc1C(=O)ON=C1c2ccccc2-c2ccccc21	none
C#CCn1c(S(=O)(=O)Cc2ccc(F)cc2)nc(-c2ccccc2)c1-c1ccccc1	Mdm2 MdmX PPI 96.7 | Mdm2 MdmX conf 90.7 | Full FLuc ctr 51.5
O=C(/C=C/c1ccccc1)NC(=S)Nc1ccc2c3c(cccc13)CC2	Mdm2 MdmX PPI 59 | Mdm2 MdmX conf inactive
O=C(NC(Cc1c[nH]c2ccccc12)C(=O)O)c1cccs1 (stereo not given)	none
CCC(=O)NC(c1ccccc1OC)c1ccc2cccnc2c1O (stereo not given)	Calb FLC 103, CSC inhib 93, Mdm2 MdmX PPI 70, Beta apoptosis 109, T cruzi inh 60 | Mdm2 MdmX conf 60 | Full FLuc ctr inactive
Cc1cc(C)c(C(=O)COC(=O)C2CCN(c3ccc(C(F)(F)F)cn3)CC2)c(C)c1	none (no result: Calb FLC, CSC inhib, SKKanGAS inh, T cruzi inh)
CCN(CCCNC(=O)COc1cc(=O)n(CC)c2ccccc12)Cc1ccccc1	Mdm2 MdmX PPI 59 | Mdm2 MdmX conf 46 | Full FLuc ctr 93
CC(C)(C)NS(=O)(=O)c1ccc2nc(NC(=O)c3ccc(N4C(=O)CCC4=O)cc3)sc2c1	none
CCCCOc1ccccc1NC(=O)Cn1c(-c2nonc2N)nc2ccccc21	Mdm2 MdmX PPI 90 | Mdm2 MdmX conf inactive
CCCCCCn1c2c(c(=N)c3c1CCC3)CCC2	Mdm2 MdmX PPI 67, Beta apoptosis 109, T cruzi inh 84 | Mdm2 MdmX conf 60 | Full FLuc ctr 39
O=C1N/C(=C/c2cccs2)C(=O)N1Cc1ccc(Br)cc1	Mdm2 MdmX PPI 54 | Mdm2 MdmX conf inactive
COc1ccc(NC(=O)/C(C#N)=C\C=C\c2ccco2)cc1	CSC inhib inconclusive, Mdm2 MdmX PPI 50.6 | Mdm2 MdmX conf 53.4 | Full FLuc ctr 58.1
Cc1csc(NC(=O)COc2ccc3c(C)cc(=O)oc3c2)n1	Mdm2 MdmX PPI 67 | Mdm2 MdmX conf inactive
COc1ccc(NC(=O)C2CCN(S(=O)(=O)c3ccc(N4CCCC4=O)cc3)CC2)c(OC)c1	none
CCCSc1nnc(NC(=O)Nc2ccc(F)cc2)s1	Mdm2 MdmX PPI 95 | Mdm2 MdmX conf 85 | Full FLuc ctr inactive
C=CCNC(=S)N/N=C/c1ccc(C(F)(F)F)cc1	none
CCn1cc(C(=O)NCCC(C)C)c(=O)c2cc(F)c(N3CCN(C(=O)c4ccco4)CC3)cc21	Mdm2 MdmX PPI 54 | Mdm2 MdmX conf 42 | Full FLuc ctr 63
CCOC(=O)N1CCC(N(CCN(C)C)C(=S)Nc2cc(Cl)cc(Cl)c2)CC1	Mdm2 MdmX PPI 67.4 | Mdm2 MdmX conf 42.1 | Full FLuc ctr 49.6
Cc1ccc(N=Nc2cc(C)ccc2O)c(C)c1	none

Screening data (PubChem)
